These results are taken from ChEMBL document CHEMBL4118079, “Discovery of novel naphthoquinone derivatives as inhibitors of the tumor cell specific M2 isoform of pyruvate kinase” (Eur J Med Chem, 2017).

Data set [1] deals with T1, Pyruvate kinase PKM (Homo sapiens, UniProt P14618). Put plainly: Inhibition of recombinant human N-terminal His-tagged PKM2 expressed in Escherichia coli BL21 preincubated for 15 mins followed by PEP/NADH addition measured at 30 secs interval for 3 to 6 mins by fluorescent PK-LDH assay. The method, boiled down: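 Human PKM2 with an N-terminal His tag, expressed in E. coli BL21 and Ni-agarose purified. Enzyme and compound preincubated 15 min in 50 mM Tris–HCl pH 7.5, 10 mM KCl, 5 mM MgCl2. NADH fluorescence read kinetically every 30 s for 3–6 min. IC50.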
Target sequence in this assay (P14618 2-531 limits assumed): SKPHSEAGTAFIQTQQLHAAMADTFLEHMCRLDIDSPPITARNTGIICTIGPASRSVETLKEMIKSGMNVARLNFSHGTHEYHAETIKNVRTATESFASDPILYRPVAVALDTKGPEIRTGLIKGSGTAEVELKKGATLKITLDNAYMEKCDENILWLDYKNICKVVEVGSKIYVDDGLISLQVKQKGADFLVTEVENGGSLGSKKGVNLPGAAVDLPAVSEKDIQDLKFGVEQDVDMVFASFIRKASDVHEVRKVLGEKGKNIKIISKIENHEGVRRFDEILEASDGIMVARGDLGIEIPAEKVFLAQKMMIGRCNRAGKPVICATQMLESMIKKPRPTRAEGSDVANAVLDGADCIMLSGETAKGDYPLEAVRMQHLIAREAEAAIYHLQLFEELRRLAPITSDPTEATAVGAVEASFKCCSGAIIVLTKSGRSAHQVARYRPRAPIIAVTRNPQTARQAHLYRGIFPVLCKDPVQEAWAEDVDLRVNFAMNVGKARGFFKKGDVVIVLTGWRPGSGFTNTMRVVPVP

Data set [2] has as its target T1, Pyruvate kinase PKM. Put plainly: Inhibition of recombinant human N-terminal His-tagged PKM1 expressed in Escherichia coli BL21 preincubated for 15 mins followed by PEP/NADH addition measured at 30 secs interval for 3 to 6 mins by fluorescent PK-LDH assay. The method, boiled down:
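Human PKM1 with an N-terminal His tag, expressed in E. coli BL21 and Ni-agarose purified. Activity measured by PK–LDH coupling, with pyruvate formation tracked as NADH depletion by fluorescence in kinetic mode. IC50.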
Target sequence in this assay (P14618 whole entry): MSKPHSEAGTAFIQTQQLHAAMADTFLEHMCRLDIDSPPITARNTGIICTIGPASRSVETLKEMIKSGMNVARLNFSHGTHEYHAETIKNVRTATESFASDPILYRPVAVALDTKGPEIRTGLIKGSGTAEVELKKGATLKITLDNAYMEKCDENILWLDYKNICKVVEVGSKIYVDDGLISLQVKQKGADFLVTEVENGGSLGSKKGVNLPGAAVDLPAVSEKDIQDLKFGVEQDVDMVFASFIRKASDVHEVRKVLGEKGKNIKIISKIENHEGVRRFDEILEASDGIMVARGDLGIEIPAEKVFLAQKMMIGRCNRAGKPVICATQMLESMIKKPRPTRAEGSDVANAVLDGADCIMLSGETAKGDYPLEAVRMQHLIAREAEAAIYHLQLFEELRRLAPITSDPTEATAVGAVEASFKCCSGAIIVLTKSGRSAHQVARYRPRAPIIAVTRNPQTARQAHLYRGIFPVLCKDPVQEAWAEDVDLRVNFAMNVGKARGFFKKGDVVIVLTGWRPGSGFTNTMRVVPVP

The species entered for data set [3] is Homo sapiens. Kind of data set: Selectivity ratio of IC50 for recombinant human N-terminal His-tagged PKM1 expressed in Escherichia coli BL21 to IC50 for recombinant human N-terminal His-tagged PKM2 expressed in Escherichia coli BL21.
Another data set deals with Pyruvate kinase PKLR (Homo sapiens, UniProt P30613). Put plainly: Inhibition of recombinant human N-terminal His-tagged PKL expressed in Escherichia coli preincubated for 15 mins followed by PEP/NADH addition measured at 30 secs interval for 3 to 6 mins by fluorescent PK-LDH assay.
Chain of Pyruvate kinase PKLR (P30613 whole entry): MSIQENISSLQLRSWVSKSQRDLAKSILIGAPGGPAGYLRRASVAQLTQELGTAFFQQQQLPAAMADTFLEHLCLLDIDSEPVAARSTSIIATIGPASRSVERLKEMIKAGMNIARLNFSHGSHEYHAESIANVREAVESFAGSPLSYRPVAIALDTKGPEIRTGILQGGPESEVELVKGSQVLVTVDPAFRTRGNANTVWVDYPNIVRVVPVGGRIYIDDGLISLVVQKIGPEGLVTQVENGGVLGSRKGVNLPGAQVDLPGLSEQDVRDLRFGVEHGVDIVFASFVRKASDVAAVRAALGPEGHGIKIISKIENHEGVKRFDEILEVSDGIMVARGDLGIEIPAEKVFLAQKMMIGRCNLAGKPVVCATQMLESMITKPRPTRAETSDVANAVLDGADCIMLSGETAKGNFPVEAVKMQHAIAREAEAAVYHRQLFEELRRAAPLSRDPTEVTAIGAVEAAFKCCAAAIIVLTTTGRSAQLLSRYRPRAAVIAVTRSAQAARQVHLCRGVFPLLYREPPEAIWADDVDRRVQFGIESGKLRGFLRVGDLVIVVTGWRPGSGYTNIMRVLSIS
The species named for data set [4] is Homo sapiens. Kind of data set: Selectivity ratio of IC50 for recombinant human N-terminal His-tagged PKL expressed in Escherichia coli to IC50 for recombinant human N-terminal His-tagged PKM2 expressed in Escherichia coli BL21.
Data set [5] concerns HCT-116. Kind of data set: Antiproliferative activity against human HCT116 cells after 48 hrs by MTS assay. Type of data set: functional, cell-based. As to conditions: HCT-116, 48 h. The essentials:
(§1)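 Cells kept in RPMI 1640 with 9% FBS at 37°C, 5% CO2. 5000 cells/well seeded, left 12 h, then exposed to a range of compound concentrations or DMSO (negative control) for 48 h. MTS added, 3 h at 37°C, absorbance read at 490 nm. IC50 ± SD.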
In general terms: Formazan colour is commonly taken as a measure of viable cells.

Data set [6] has as its system HeLa. Kind of data set: Antiproliferative activity against human HeLa cells after 48 hrs by MTS assay. Type of data set: functional, cell-based. The essentials:
as §1

In data set [7] the test system is NCI-H1299. Kind of data set: Antiproliferative activity against human NCI-H1299 cells after 48 hrs by MTS assay. It counts as functional, cell-based. Particulars: NCI-H1299, 48 h. The method, boiled down: as §1
Data set [8] relates to NCI-H1299. Kind of data set: Antiproliferative activity against human NCI-H1299 cells after 48 hrs in presence of PKM2 activator FBP by MTS assay. As to conditions: NCI-H1299, 48 h. Type of data set: functional, cell-based. The essentials:
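H1299 cells in RPMI 1640 with 9% FBS at 37°C, 5% CO2. 5000 cells/well, 12 h attachment, then 48 h treatment at graded concentrations with FBP (100 µM) added. MTS read-out (3 h, 37°C, A490). IC50 ± SD.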

The subject of a further data set is BEAS-2B. Kind of data set: Cytotoxicity against human BEAS2B cells assessed as reduction in cell viability after 48 hrs by MTS assay. It counts as cell-based. The essentials: as §1
Data set [9] in a line: Selectivity index, ratio of IC50 for human BEAS2B cells to IC50 for human NCI-H1299 cells. Type of data set: toxicity. As to conditions: BEAS2B cells and NCI-H1299 cells, read-out: Ratio IC50.
The subject of data set [10] is HCT-116. Kind of data set: Antiproliferative activity against human HCT116 cells assessed as cell viability at 0.078 uM after 48 hrs by MTS assay relative to control. It counts as functional. As to conditions: HCT-116, 48 h, read-out: Activity.
Data set [11] deals with HCT-116. Put plainly: Antiproliferative activity against human HCT116 cells assessed as cell viability at 0.156 uM after 48 hrs by MTS assay relative to control. Type of data set: functional. Particulars: HCT-116, 48 h, read-out: Activity.
Data set [12] relates to HCT-116. Put plainly: Antiproliferative activity against human HCT116 cells assessed as cell viability at 0.313 uM after 48 hrs by MTS assay relative to control. Particulars: HCT-116, 48 h, read-out: Activity. Type of data set: functional.
Data set [13] deals with HCT-116. Put plainly: Antiproliferative activity against human HCT116 cells assessed as cell viability at 0.625 uM after 48 hrs by MTS assay relative to control. It counts as functional. Particulars: HCT-116, 48 h, read-out: Activity.
Data set [14] relates to HeLa. Kind of data set: Antiproliferative activity against human HeLa cells assessed as cell viability at 0.078 uM after 48 hrs by MTS assay relative to control. As to conditions: read-out: Activity. It counts as functional.
Data set [15] concerns HeLa. Put plainly: Antiproliferative activity against human HeLa cells assessed as cell viability at 0.156 uM after 48 hrs by MTS assay relative to control. Type of data set: functional. Particulars: read-out: Activity.
Data set [16] relates to HeLa. Kind of data set: Antiproliferative activity against human HeLa cells assessed as cell viability at 0.313 uM after 48 hrs by MTS assay relative to control. Type of data set: functional. As to conditions: read-out: Activity.
Data set [17] relates to HeLa. Kind of data set: Antiproliferative activity against human HeLa cells assessed as cell viability at 0.625 uM after 48 hrs by MTS assay relative to control. Type of data set: functional. Particulars: read-out: Activity.

With `CC1=C(CSC(=S)N2CCCCC2)C(=O)c2ccccc2C1=O`, the inhibition result on Pyruvate kinase PKM [1] is “Dose-dependent effect”. Further, the IC50 (usually the concentration that gives 50% inhibition) on Pyruvate kinase PKM [2] is 16.7 µM; on Pyruvate kinase PKLR, 8.2 µM; with HCT-116 [5], 180 nM; in the data set on HeLa [6], 290 nM; in the data set with NCI-H1299 [7] it was 1560 nM; with NCI-H1299 [8], 2010 nM. Further, the IC50 in the data set with BEAS-2B was 18.5 µM. In addition, the Ratio IC50 is 5.7 in the data set listed under Homo sapiens [3] and 2.8 in the data set listed under Homo sapiens [4]. The selectivity ratio in [9] stood at 11.8. Besides, the values for the viability at 0.078 µM in the data set with HCT-116 [10] and in the data set on HeLa [14] were 92.5% and 99%, respectively. Also, the viability at 0.156 µM is 62.3% in the data set with HCT-116 [11] and 95.8% with HeLa [15]. The viability at 0.313 µM in the data set on HCT-116 [12] was 20.7%; with HeLa [16], 21.1%. Also, the viability at 0.625 µM was found to be 6.9% in the data set on HCT-116 [13] and 4.8% in the data set on HeLa [17].
